Measured values taken from ChEMBL document CHEMBL1275590, “Novel arylimidamides for treatment of visceral leishmaniasis” (Antimicrob Agents Chemother, 2010).

What was measured:
[1] = test system: Leishmania donovani; experiment: Antileishmanial activity against intracellular Leishmania donovani LV82 amastigotes infected in CD-1 mouse peritoneal macrophage; format: functional, organism-based
Summary of the method: (§1)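 CD-1 mouse peritoneal macrophages, 5 × 10^4 cells/well in RPMI 1640 + 10% heat-inactivated FBS, adhered overnight. Infected overnight with stationary-phase LV82 promastigotes (5:1 parasite:macrophage), 37°C, 5% CO2. Medium then replaced with compound or vehicle for 72 h at 37°C. Methanol-fixed, Giemsa-stained; % infected macrophages counted at ×1,000. IC50 by four-parameter logistic nonlinear regression.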

[2] = test system: Leishmania amazonensis; experiment: Antileishmanial activity against intracellular Leishmania amazonensis amastigotes; format: functional, organism-based
[3] = test system: Leishmania donovani; experiment: Antileishmanial activity against intracellular Leishmania donovani LV82 amastigotes; format: functional, organism-based; summary of the method: as §1
[4] = Induction of mutagenicity in Salmonella serovar Typhimurium TA 98 assessed as number of revertant colonies at 5 ug by Ames assay; format: toxicity, Salmonella enterica subsp. enterica serovar Typhimurium; conditions: in vivo
Summary of the method: (§2)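 Ames plate incorporation with S. Typhimurium TA98 and TA100, with or without Aroclor 1254-induced rat liver S9 (10% vol/vol). Compound was dissolved in sterile water and serially diluted to 1–500 μg/plate. Positive controls were 2-nitrofluorene and sodium azide without S9, and 2-aminoanthracene with S9; sterile water and DMSO served as vehicles. Revertant colonies and background lawn were scored. A mutagen was defined as a mean revertant count at least 2-fold over solvent control. Single experiment.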

[5] = Induction of mutagenicity in Salmonella serovar Typhimurium TA 100 assessed as number of revertant colonies at 5 ug by Ames assay; format: toxicity, Salmonella enterica subsp. enterica serovar Typhimurium; conditions: in vivo
Summary of the method: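 Plate incorporation method with TA100, with and without Aroclor 1254-induced rat liver S9 (10% vol/vol). Compound dissolved in sterile water, serially diluted; plates scored for revertant count and background lawn versus controls. Mutagen if mean revertants at least 2-fold over mean solvent control. Positive controls: 2-nitrofluorene and sodium azide without S9, 2-aminoanthracene with S9; water and DMSO vehicles.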

[6] = Induction of mutagenicity in Salmonella serovar Typhimurium TA 100 assessed as number of revertant colonies at 2 ug by Ames assay in presence of Aroclor 1254-induced rat liver S9 metabolic activation system; format: toxicity, subcellular, Salmonella enterica subsp. enterica serovar Typhimurium; summary of the method: as §2
[7] = Induction of mutagenicity in Salmonella serovar Typhimurium TA 98 assessed as number of revertant colonies at 2 ug by Ames assay in presence of Aroclor 1254-induced rat liver S9 metabolic activation system; format: toxicity, subcellular, Salmonella enterica subsp. enterica serovar Typhimurium; summary of the method: as §2
[8] = test system: Leishmania major; experiment: Antileishmanial activity against intracellular Leishmania major amastigotes; format: functional, organism-based
[9] = test system: Leishmania donovani; experiment: Antileishmanial activity against Leishmania donovani axenic amastigotes; format: functional, organism-based
[10] = test system: Leishmania donovani; experiment: Antileishmanial activity against Leishmania donovani WR378 infected in golden Syrian hamster assessed as reduction in liver parasitemia at 30 mg/kg/day, po administered for five days; format: functional; conditions: 120 h
Summary of the method: (§3)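 11-day golden hamster VL model adapted from an 8-day method, using L. donovani WR378 metacyclic promastigotes. Dosing was oral, once daily for 5 days. Animals were euthanized on day 11 post-infection. Liver, spleen and femoral bone marrow (flushed with Schneider's medium) were harvested.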

[11] = test system: Leishmania donovani; experiment: Antileishmanial activity against Leishmania donovani WR378 infected in golden Syrian hamster assessed as reduction in spleen parasitemia at 30 mg/kg/day, po administered for five days; format: functional; conditions: 120 h; summary of the method: as §3
[12] = test system: Leishmania donovani; experiment: Antileishmanial activity against Leishmania donovani WR378 infected in golden Syrian hamster assessed as reduction in bone marrow parasitemia at 30 mg/kg/day, po administered for five days; format: functional; conditions: 120 h; summary of the method: as §3

With N=C(N)c1ccc(OCCCCCOc2ccc(C(=N)N)cc2)cc1 [PENTAMIDINE] the IC50 [1] was 14 µM, the IC50 [2] was 0.83 µM and the IC50 [3] was > 50 µM.
Work on O=[N+]([O-])c1ccc2c(c1)Cc1ccccc1-2 [2-NITROFLUORENE] yielded an Activity [4] of 1573.
With [N-]=[N+]=[N-].[Na+] [SODIUM AZIDE] the Activity [5] was 1882.
Work on Nc1ccc2cc3ccccc3cc2c1 [2-AMINOANTHRACENE] yielded an Activity [6] of 2563 and an Activity [7] of 2744.
C[C@@H]1[C@H](O)[C@@H](C)/C=C/C=C/C=C/C=C/C=C/C=C/C=C/[C@H](O[C@@H]2O[C@H](C)[C@@H](O)[C@H](N)[C@@H]2O)C[C@@H]2O[C@](O)(C[C@@H](O)C[C@@H](O)[C@H](O)CC[C@@H](O)C[C@@H](O)CC(=O)O[C@H]1C)C[C@H](O)[C@H]2C(=O)O [AMPHOTERICIN B] showed an IC50 [1] of 8.2 µM, an IC50 [2] of 0.14 µM and an IC50 [8] of 0.21 µM. It also gave an IC50 [9] of 0.098 µM and an IC50 [3] of 0.066 µM.
With NC[C@@H]1O[C@H](O[C@H]2[C@@H](O)[C@H](O[C@@H]3[C@@H](O)[C@H](N)C[C@H](N)[C@H]3O[C@H]3O[C@H](CO)[C@@H](O)[C@H](O)[C@H]3N)O[C@@H]2CO)[C@H](N)[C@@H](O)[C@@H]1O [PAROMOMYCIN] the IC50 [1] was > 100 µM, the IC50 [2] was 19 µM and the IC50 [8] was 25 µM. The IC50 [9] was > 50 µM and the IC50 [3] was > 50 µM.
With CCCCCCCCCCCCCCCCOP(=O)([O-])OCC[N+](C)(C)C [MILTEFOSINE] the inhibition in vivo at 30 mg/kg/day [10] was 88%, the IC50 [1] was 24 µM and the IC50 [8] was 25 µM. It also gave an IC50 [9] of 8.5 µM, an IC50 [3] of 2.7 µM and an inhibition in vivo at 30 mg/kg/day [11] of 79%. It also gave an inhibition in vivo at 30 mg/kg/day [12] of 91%.
